Test [1] has as its system Enterococcus faecalis. The experiment in a line: Antibacterial activity against Enterococcus faecalis assessed as inhibition of bacterial growth at <= 0.008 ug/ml by CLSI broth microdilution method. Type of test: functional. The gist of the method:
(§1)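 Clinical isolates from skin/soft tissue, bloodstream and respiratory specimens were tested by broth microdilution per CLSI M7-A7 and M100-S18, with quality controls. Values are the number of isolates inhibited at each concentration, or MIC / percent susceptible. Highest concentration tested was 8 µg/ml for iclaprim and trimethoprim-sulfamethoxazole, and 64 µg/ml for trimethoprim.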

Test [2] relates to Staphylococcus aureus. The experiment in a line: Antibacterial activity against Methicillin-resistant Staphylococcus aureus assessed as inhibition of bacterial growth at <= 0.008 ug/ml by CLSI broth microdilution method. Type of test: functional. The gist of the method:
(§2)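 Recent clinical isolates from skin/soft tissue, bloodstream and respiratory specimens. Tested by broth microdilution per CLSI M7-A7 and M100-S18, with the appropriate quality controls. The thymidine content of the test medium was assessed to rule out artifactual inhibition.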
For orientation: Dilution methods test growth across graded concentrations, often in twofold steps.

For test [3], the system named is Enterococcus faecium. The experiment in a line: Antibacterial activity against Enterococcus faecium assessed as inhibition of bacterial growth at 0.015 ug/ml by CLSI broth microdilution method. Type of test: functional. In short, it runs like this:
as §1

Test [4] relates to Staphylococcus aureus. Briefly: Antibacterial activity against Methicillin-sensitive Staphylococcus aureus assessed as inhibition of bacterial growth at 0.015 ug/ml by CLSI broth microdilution method. Type of test: functional.
For test [5], the system named is Staphylococcus aureus. Briefly: Antibacterial activity against Methicillin-resistant Staphylococcus aureus assessed as inhibition of bacterial growth at 0.015 ug/ml by CLSI broth microdilution method. Type of test: functional. The gist of the method:
as §2

Test [6] concerns Enterococcus faecalis. The experiment in a line: Antibacterial activity against Enterococcus faecalis assessed as inhibition of bacterial growth at 0.015 ug/ml by CLSI broth microdilution method. Type of test: functional. The gist of the method: as §1
Test [7] relates to Streptococcus sp. 'group B'. The experiment in a line: microbe, parasite or virus in culture. Conditions: read-out: INH.

Each structure is given as a SMILES string.

Consider `COc1cc(Cc2cnc(N)nc2N)c2c(c1OC)OC(C1CC1)C=C2` (configuration not stated), for which the values for the inhibition (INH) in test [1] and in test [2] were 25.5% and 0.1%, respectively. Besides, the inhibition at 0.015 µg/mL in test [3] worked out at 36.3%; in test [4] it was 0.3%; in test [5], 0.4%; in test [6] it was 57.7%.
In the case of `COc1cc(Cc2cnc(N)nc2N)cc(OC)c1OC` [TRIMETHOPRIM], the inhibition at 32 µg/mL in test [7] was found to be 100%.
